# Screening results from PubChem.
# MC4R barr agon = agonists of human melanocortin 4 receptor (MC4R) beta-arrestin | activation, % at 8.9 µM | P32245 | AID 540308 | 360,000 compounds, 0.98% hits | U2OS MC4R beta-arrestin complementation, luminescence; percent of melanotan II response, DMSO zero;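 active means activation above a per-plate cutoff, the mean activation of sample wells on that plate plus 3 SD, cut at about 8% in these data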
# Target sequence (P32245 whole entry, looked up): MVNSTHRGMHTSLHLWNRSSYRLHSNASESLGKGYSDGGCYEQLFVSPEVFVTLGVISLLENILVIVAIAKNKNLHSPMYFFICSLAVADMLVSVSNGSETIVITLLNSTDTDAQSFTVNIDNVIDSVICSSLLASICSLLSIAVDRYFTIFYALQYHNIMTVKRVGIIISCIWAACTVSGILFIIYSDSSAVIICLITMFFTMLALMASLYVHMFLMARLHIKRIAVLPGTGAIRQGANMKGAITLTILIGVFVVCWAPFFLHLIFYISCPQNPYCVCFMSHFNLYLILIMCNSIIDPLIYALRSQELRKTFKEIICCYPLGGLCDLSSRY
# Beta cell apopt = beta cell apoptosis inhibition; 300,000 compounds, 0.8% hits; INS-1E cytokine-induced death, ATP luminescence, 48 h; percent of positive-control rescue, neutral wells zero; AID 435005; protection from apoptosis, % (test concentration not listed);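 active means Every replicate reaches about 75%, or at least half do and their mean reaches it too, limit read from the data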;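 further: 0% = cytokine-treated negative control wells and 100% = positive control rescue; higher means more ATP so stronger rescue from cytokine killing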
# MC4R antagonist = human MC4R antagonism in cAMP assay; P32245; 360,000 compounds, 0.48% hits; MC4R-expressing cells, MTII-stimulated cAMP, LANCE TR-FRET; inhibition, % at 6.5 µM; AID 540295;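 active means inhibition above its plate's cutoff, the mean of tested wells on that plate plus 3 SD, cut at about 29% in these data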;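 further: 0% = Melanotan II alone and 100% = Melanotan II plus saturating MCL0020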
#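 System: U2OS-MC4R stable cell line; Technique: Eu-cAMP/anti-cAMP TR-FRET, emission 671 nm; Repeats: single well per compound; Also added: Melanotan II; Dosing: one concentration, 6.5 µM nominal; Schedule: 30-min compound, 1-h challenge, 1-h detection, room temperature.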
# CSC inhib = blocks cancer stem cells; cancer stem cell-like cells viability, luminescence; inhibition, % at 7.5 µM; 300,000 compounds, 1.1% hits; AID 2717; in the data active means inhibition above about 75%; tested in HMLE shEcad cells
# TMEM16A inh = mouse TMEM16A channel inhibition, primary screen. HEK293 TMEM16A/YFP iodide influx fluorescence, ionomycin. normalized B-score (activity score, 25-100; higher = stronger inhibition) at 10 µM. 310,000 compounds, 1.2% hits. AID 588511;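 active means ratio plate-corrected score three or more library SD toward inhibition, starting fluorescence score within five deviations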;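 further: score derived from kinetic fluorescence span divided by baseline fluorescence per well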
# ANO1 activ = activators or potentiators of mouse TMEM16A chloride channel | Q8BHY3 | HEK293 TMEM16A/YFP-H148Q/I152L, iodide quench fluorescence; active compounds read low | B-score at 10 µM | 340,000 compounds, 0.3% hits | AID 623877;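 active means fluorescence-ratio B-score plate-corrected deviation score at least 3 library SD below zero, with starting fluorescence score within 5 deviations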;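 further: channel opened by trigger with iodide after compound preincubation; score built on the fluorescence ratio of max minus min over baseline; more negative score means more quench and so TMEM16A activation or potentiation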
# Starred values were filed as active, the others as inactive; i = inactive; . = not tested or not shown. The list is not random: actives were taken first. Their share in the collection is about 3.8%.
SMILES,MC4R barr agon,Beta cell apopt,MC4R antagonist,CSC inhib,TMEM16A inh,ANO1 activ
CC(C)C1O/C(=N/C(=O)Nc2ccc(Cl)c(Cl)c2)NC1=O (stereo unspecified),5,3,1,49,100*,i
CC(C)CC(=O)Nc1nnc(S(=O)(=O)N(C)Cc2ccco2)s1,-2,1,6,11,i,i
COc1cc(NC(=O)COc2ccccc2Cl)ccc1NC(=O)c1cccs1,5,-2,-9,-2,i,i
CCOc1ccc(-c2nnn(CC(=O)NCc3ccc(F)cc3)n2)cc1OCC,1,-1,5,14,i,i
O=C1/C(=C/c2ccc(O)cc2)SC(=S)N1Cc1cccnc1,-2,0,-3,7,i,i
Cc1cccc(C)c1NC(=O)c1ccc(OCc2c(C)noc2C)cc1,-1,6,4,0,.,i
Cn1cc(/C=C/c2cc[n+](C)cc2)c2cc(Cl)ccc21,-2,95*,-15,-9,i,i
COc1ccc(-n2c(Cc3cccn3C)nnc2SCC(=O)Nc2cccc(Cl)c2)cc1,1,-11,5,117*,i,i
CCc1ccc(-c2cc(C)no2)cc1S(=O)(=O)N1CCOc2ccc(C)cc21,-2,12,1,35,i,i
COc1cc([N+](=O)[O-])ccc1-c1ccc(/C=C2\C(=O)ON=C2c2ccccc2)o1,4,.,11,.,.,-5.7*
COc1cc2nc(N3CCN(C(=O)OCc4ccccc4)[C@H](C(=O)NC(C)(C)C)C3)nc(N)c2cc1OC,-1,-6,-1,-2,i,i
C[C@H](NC(=O)[C@@H]1CSC2c3ccccc3C(=O)N21)C(=O)NCc1c(F)cccc1Cl (stereo partly specified),-1,8,23,-1,i,i
COC(=O)C[C@@H]1C[C@H]2c3cc(NC(=O)Nc4ccccc4F)ccc3O[C@H]2[C@H](CO)O1,1,.,-1,.,.,.
O=C(NC(NC(=S)Nc1ccccc1)C(Cl)(Cl)Cl)c1cccc(Cl)c1 (stereo unspecified),-1,95*,1,89*,i,i
CC(C1CC1)N(Cc1ccccc1)C(=S)Nc1cccc(C(F)(F)F)c1 (stereo unspecified),1,-14,3,32,100*,i
O=C(NCc1ccc(F)cc1)c1cc2c(cc1Cl)N1CCCCCC1=NS2(=O)=O,0,2,0,.,.,i
NC(=O)c1ccc(NC(=O)COC(=O)c2c3c(nc4ccccc24)/C(=C\c2cccs2)CCC3)cc1,-1,60,2,115*,i,i
COc1cc(C#Cc2c(-c3cncn3C)n(C)c3ccc(-c4ccc(OC)nc4)cc23)cc(OC)c1,-1,18,14,84*,.,i
Cc1ccc(OCCCC(=O)Nc2nc3ccccc3[nH]2)cc1,5,4,-5,.,i,i
C[C@H](CO)N1C[C@H](C)[C@@H](CN(C)S(=O)(=O)c2cn(C)cn2)Oc2c(NS(=O)(=O)c3cn(C)cn3)cccc2C1=O,-1,.,-2,.,.,.
O=C(Nc1cccc(Cl)c1)Nc1nccs1,1,-5,1,27,i,i
S=C(N/N=C/c1ccc(Cl)c(Cl)c1)Nc1ccccc1Cl,9.3*,19,-6,15,i,i
CC(OC(=O)CN1C(=O)NC2(CCCC2)C1=O)C(=O)Nc1cccc(Cl)c1 (stereo unspecified),-4,.,4,0,i,i
CCN(CC)C(=O)C1=C(C)N(Cc2ccc(C(C)(C)C)cc2)C(=O)C(CC(=O)NC2CC2)C1 (stereo unspecified),0,.,5,.,.,.
Cc1cccc(NC(=O)COc2cccc3c2CCN(Cc2ccccc2)C3=O)c1C,-1,0,13,0,i,-6.5*
SMILES,MC4R barr agon,Beta cell apopt,MC4R antagonist,CSC inhib,TMEM16A inh,ANO1 activ
CC(C)CN1C(=S)SC(C)(C)C1n1oc(=O)n(-c2ccccc2)c1=O (stereo unspecified),2,10,3,6,i,i
CCCN(CCC)c1nc(-c2ccccn2)nc2ccccc12,-4,135*,18,34,i,i
CC(=O)Nc1ccc(S(=O)(=O)N(C)c2ccccc2)cc1,-1,3,9,26,i,i
COc1ccc(C(=O)N/N=C(\c2ccccc2)c2ccccn2)cc1,-3,113*,-1,50,i,i
C=C1CCN([C@@H](CC(C)C)C(=O)Nc2ccc(OC)cc2)S(=O)(=O)c2ccccc21,0,2,6,-7,i,i
Cc1cccc(OCCCC(=O)Nc2nc3ccccc3[nH]2)c1,2,13,2,84*,i,i
Cc1cccc2c1-c1sc(C(=O)Nc3ccccc3N3CCN(C)CC3)cc1CO2,1,4,6,102*,i,i
COc1ccc(-c2c(-c3ccc(OCC(=O)NN)cc3O)n[nH]c2C)cc1,0,1,2,7,i,i
COc1cccc(C(C)(O)c2nc(-c3cccc4cccnc34)cs2)c1 (stereo unspecified),1,.,15,.,.,.
Nn1cc(-c2ccccc2)nc1SCC(=O)NCC1CCCO1 (stereo unspecified),-1,-5,-7,-5,i,-20*
Cc1[nH]nc(-c2ccc(OCc3cnn(-c4ccccc4)c3)cc2O)c1Oc1ccccc1F,6,23,5,2,i,i
CCCCCCNC(=O)c1cc(S(=O)(=O)N2CCc3ccccc32)ccc1F,-1,0,4,2,i,i
CCN1/C(=C/C=C/c2sc3ccccc3[n+]2CC)Sc2ccccc21,2,101*,-11,79*,i,i
C/C(=N\NC(=S)Nc1ccc(F)cc1)c1ccc2c(c1)OCCO2,-2,11,-7,76*,i,i
O=C1NC(c2ccccc2)=C(c2nc3ccccc3s2)C(c2ccc(O)cc2)N1 (stereo unspecified),63*,0,18,-7,i,i
Cc1ccccc1-n1c(=O)n(Cc2ccco2)c(=O)c2[nH]cnc21,-3,3,-8,-3,i,i
Cc1cccc(C(=O)NC(=S)NNC(=O)Cc2ccccc2)c1,-1,10,-1,-7,i,i
C[C@]12c3[nH]c4cc(-c5ccco5)ccc4c3CCN1C(=O)[C@@H](CC(=O)NCc1ccco1)C[C@@H]2C(=O)N1CCCCC1,-1,.,13,.,.,.
CCN1CCN(C(=O)c2ccc(Cl)c(S(=O)(=O)N3CCCCC3)c2)CC1,-1,1,-2,-3,i,i
COc1ccc2sc(N(CCN(C)C)C(=O)c3cc(Cl)sc3Cl)nc2c1,-1,-11,4,-13,i,-5.9*
O=c1c2ccccc2nnn1Cc1ccc(F)cc1,0,1,12,-3,100*,i
O=C(Nc1ccc2c(c1)CCC2)c1cc2ccccc2o1,2,7,1,60,i,-5.7*
